Assay [1] in a line: Inhibition of Vibrio cholerae alpha carbonic anhydrase incubated for 30 mins prior to testing measured for 10 to 100 secs by phenol red-based stopped-flow CO2 hydration assay. The method, boiled down: (§1)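 Stopped-flow CO2 hydrase assay on the α, β and γ isoforms of V. cholerae CA. KI values are the mean of 3 independent assays, with errors of ±5–10% of the reported values.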

Assay [2] in a line: Inhibition of Vibrio cholerae gamma carbonic anhydrase incubated for 30 mins prior to testing measured for 10 to 100 secs by phenol red-based stopped-flow CO2 hydration assay. The method, boiled down:
as §1

The nature of assay [3]: Inhibition of Vibrio cholerae beta carbonic anhydrase incubated for 30 mins prior to testing measured for 10 to 100 secs by phenol red-based stopped-flow CO2 hydration assay. A digest of the protocol: as §1

pKi: −log10 of the molar value.

Turning to `O=[N+]([O-])c1ccc(NC(=S)Nc2ccc3c(c2)B(O)OC3)cc1`, the pKi is 7.10 in assay [1], 6.16 in assay [2] and 6.03 in assay [3].
In the case of `O=C(NCc1ccccc1)Nc1ccc2c(c1)B(O)OC2`, the pKi in assay [1] is 7.05; in assay [2] it was 5.73; in assay [3], 4.38.
Regarding `O=C(Nc1ccc(C(F)(F)F)cc1)Nc1ccc2c(c1)B(O)OC2`, the pKi in assay [1] is 7.34; in assay [2], 6.02; in assay [3], 4.26.
Turning to `O=C(Nc1ccccc1)Nc1ccc2c(c1)B(O)OC2`, the values for the pKi in assay [1], in assay [2] and in assay [3] were 6.93, 6.15 and 4.25, respectively.
In the same order, the values of `COc1ccc(NC(=S)Nc2ccc3c(c2)B(O)OC3)cc1` are 6.78, 6.06 and 5.64.
In the same order, the values of `OB1OCc2ccc(NC(=S)Nc3ccc(C(F)(F)F)cc3)cc21` are 7.14, 5.72 and 5.90.
In the case of `OB1OCc2ccc(NC(=S)NCc3ccco3)cc21`, the pKi in assay [1] is 6.66; in assay [2], 5.70; in assay [3], 4.50.
As for `OB1OCc2ccc(NC(=S)NCCc3ccccc3)cc21`, the negative-log Ki (pKi) in assay [1] is 6.99; in assay [2], 6.26; in assay [3], 4.74.
For the compound `O=C(NCc1ccco1)Nc1ccc2c(c1)B(O)OC2`, the results for the pKi in assay [1], in assay [2] and in assay [3] were 6.79, 5.91 and 4.10, respectively.
Take `Nc1ccc2c(c1)B(O)OC2`: the results for the pKi in assay [1], in assay [2] and in assay [3] were 6.78, 5.93 and 4.66, respectively.
Regarding `Cc1cc(Cl)cc(CNC(=O)Nc2ccc3c(c2)B(O)OC3)c1`, the pKi was 7.28 in assay [1], 6.14 in assay [2] and 4.21 in assay [3].
On to `CC(=O)c1ccc(NC(=O)Nc2ccc3c(c2)B(O)OC3)cc1`, for which the pKi is 6.99 in assay [1], 5.95 in assay [2] and 4.19 in assay [3].
As for `O=C(Nc1ccc2c(c1)B(O)OC2)Nc1c(Cl)cc(Cl)cc1Cl`, the pKi in assay [1] was 7.12; in assay [2] it was 6.05; in assay [3], 4.07.
`OB1OCc2ccc(NC(=S)Nc3ccc(F)cc3)cc21`: the values for the pKi in assay [1], in assay [2] and in assay [3] were 6.95, 6.26 and 5.20, respectively.
Turning to `O=C(Nc1ccc(Cl)cc1)Nc1ccc2c(c1)B(O)OC2`, the pKi in assay [1] is 7.25; in assay [2] it was 6.19; in assay [3], 4.71.
As to `Cc1ccc(NC(=S)Nc2ccc3c(c2)B(O)OC3)cc1`, the values for the pKi in assay [1], in assay [2] and in assay [3] were 6.96, 5.75 and 5.59, respectively.
In the same order, the values of `OB1OCc2ccc(NC(=S)Nc3ccc4ccccc4c3)cc21` are 6.22, 5.53 and 4.59.
On to `O=[N+]([O-])c1ccc2c(c1)B(O)OC2`, for which the pKi was 6.85 in assay [1], 6.09 in assay [2] and 5.05 in assay [3].
With `OB1OCc2ccc(NC(=S)Nc3ccccc3)cc21`, the pKi was 5.92 in assay [1], 6.08 in assay [2] and 4.72 in assay [3].
In the same order, the values of `O=C(Nc1ccc(F)cc1)Nc1ccc2c(c1)B(O)OC2` are 7.32, 6.19 and 4.55.
Turning to `COc1ccc(C)cc1NC(=O)Nc1ccc2c(c1)B(O)OC2`, the pKi is 6.25 in assay [1], 6.39 in assay [2] and 4.17 in assay [3].
Take `OB1OCc2ccc(NC(=S)NCc3ccccc3)cc21`: the pKi in assay [1] was 7.02; in assay [2], 5.40; in assay [3], 4.52.
For `OB1OCc2ccccc21` [BENZOXABOROLE], the results for the pKi in assay [1], in assay [2] and in assay [3] were 6.50, 5.55 and 4.15, respectively.
As for `OB1OCc2cc(F)ccc21` [TAVABOROLE], the pKi in assay [1] is 6.80; in assay [2], 6.08; in assay [3] it was 4.01.

The term pKi denotes the Ki on a negative log10 scale, so that one unit is a factor of ten. Low readings indicate a large Ki, high ones a small Ki.

The values are drawn from ChEMBL document CHEMBL4725479, “Benzoxaboroles: New Potent Inhibitors of the Carbonic Anhydrases of the Pathogenic Bacterium Vibrio cholerae” (ACS Med Chem Lett, 2020).
